Data set [1] relates to HCT-116. Put plainly: Antitumor activity against human HCT116 cells xenografted in Rag1 knockout mouse assessed as tumor growth inhibition at 20 mg/kg, ip qd for 14 days relative to untreated control. The settings on record: HCT-116, ip, 336 h, route intraperitoneal, read-out: GI. The data set is classed as functional. The essentials:
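Female specific-pathogen-free Rag1−/− mice, age-matched, inoculated subcutaneously with 5×10⁶ HCT-116 cells in PBS. Dosed ip at 20 mg/kg q.d. for 14 days in 7.5% DMSO/42.5% PEG-400/20% hydroxypropyl-β-cyclodextrin/30% water; controls received vehicle only; n = 7 per group. Tumour volume measured three times weekly; 1-way ANOVA with Holm-Sidak comparison at study end.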

The subject of data set [2] is Mus musculus. Put plainly: Toxicity in human HCT116 cells xenografted Rag1 knockout mouse assessed as body weight loss at 20 mg/kg, ip qd measured up to day 10. The data set is classed as organism-based, HCT-116. The following applies: in vivo. Details: dose 20 mg/kg, route intraperitoneal. The essentials:
(§1)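 Female specific-pathogen-free Rag1−/− mice carrying subcutaneous HCT-116 tumours, given 20 mg/kg ip daily for 14 days in a DMSO/PEG-400/hydroxypropyl-β-cyclodextrin/water vehicle; controls received vehicle; n = 7 per group. Bodyweight recorded daily; mice culled if loss exceeded 20% of starting weight.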

For data set [3], the system named is Mus musculus. Nature of the data set: Toxicity in human HCT116 cells xenografted Rag1 knockout mouse assessed as mortality at 20 mg/kg, ip qd for 14 days. The data set is classed as organism-based, HCT-116. Details: dose 20 mg/kg, route intraperitoneal. The settings on record: in vivo, 336 h. The essentials:
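Age-matched specific pathogen-free female Rag1-/- mice bearing subcutaneous HCT-116 tumours (5 × 10⁶ cells inoculated in PBS), n = 7 per group. Drug given ip at 20 mg/kg once daily for 14 days in 7.5% DMSO/42.5% PEG-400/20% 2-hydroxypropyl-β-cyclodextrin/30% water; controls received vehicle alone. Bodyweight recorded daily; mice culled when weight loss exceeded 20% of starting weight.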
In general terms: In xenograft studies the graft and the host belong to different species.

Data set [4] has as its system Mus musculus. Nature of the data set: Toxicity in human HCT116 cells xenografted Rag1 knockout mouse assessed as body weight loss at 20 mg/kg, ip qd measured after 10 days relative to untreated control. The data set is classed as organism-based, HCT-116. Details: dose 20 mg/kg, route intraperitoneal. The following applies: in vivo, 240 h. Put shortly: as §1
For data set [5], the target named is T1, Phosphatidylinositol 4,5-bisphosphate 3-kinase catalytic subunit delta isoform (Homo sapiens, UniProt O00329).
T1 sequence (O00329 whole entry): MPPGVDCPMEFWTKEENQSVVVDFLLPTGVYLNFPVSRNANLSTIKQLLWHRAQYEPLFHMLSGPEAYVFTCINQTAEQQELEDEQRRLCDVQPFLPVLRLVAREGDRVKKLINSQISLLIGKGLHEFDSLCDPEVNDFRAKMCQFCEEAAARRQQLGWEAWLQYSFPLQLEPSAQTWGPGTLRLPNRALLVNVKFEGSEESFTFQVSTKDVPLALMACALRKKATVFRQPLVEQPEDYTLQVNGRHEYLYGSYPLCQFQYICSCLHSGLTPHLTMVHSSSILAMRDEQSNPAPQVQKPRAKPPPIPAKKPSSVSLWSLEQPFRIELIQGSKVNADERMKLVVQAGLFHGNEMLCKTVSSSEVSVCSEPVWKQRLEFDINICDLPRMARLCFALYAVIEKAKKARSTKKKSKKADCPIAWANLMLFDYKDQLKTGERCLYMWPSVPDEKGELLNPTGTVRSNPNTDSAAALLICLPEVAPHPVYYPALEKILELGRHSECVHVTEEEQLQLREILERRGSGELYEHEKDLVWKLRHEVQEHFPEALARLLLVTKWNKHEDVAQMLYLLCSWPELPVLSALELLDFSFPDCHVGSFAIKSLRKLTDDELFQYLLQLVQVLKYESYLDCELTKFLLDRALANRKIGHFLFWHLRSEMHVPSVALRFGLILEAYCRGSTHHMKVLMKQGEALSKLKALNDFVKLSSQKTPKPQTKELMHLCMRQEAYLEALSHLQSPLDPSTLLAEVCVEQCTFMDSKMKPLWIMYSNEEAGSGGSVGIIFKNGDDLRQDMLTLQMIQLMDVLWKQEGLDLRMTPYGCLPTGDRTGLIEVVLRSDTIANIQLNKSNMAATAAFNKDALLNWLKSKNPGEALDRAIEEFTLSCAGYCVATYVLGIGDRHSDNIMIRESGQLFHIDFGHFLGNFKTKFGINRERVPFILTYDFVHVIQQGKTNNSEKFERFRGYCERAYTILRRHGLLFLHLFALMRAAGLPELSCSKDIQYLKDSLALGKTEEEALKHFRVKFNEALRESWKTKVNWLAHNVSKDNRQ
Nature of the data set: Inhibition of recombinant PI3K p110delta using L-alpha-phosphatidylinositol as substrate and [gamma33P]ATP after 60 mins by thin layer chromatographic technique. Put shortly:
(§2)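 In-house recombinant class Ia PI3K isoform (0.1 µg) with L-α-phosphatidylinositol substrate in lipid kinase buffer (Tris–HCl pH 7.4, NaCl, EDTA), 1% DMSO final. Started with ATP mix (5 mM MgCl₂, 100 µM ATP plus [γ-³³P]ATP), 1 h at room temperature, stopped with 1 M HCl. Lipids extracted in two steps, separated by TLC, read by phosphorimager. Nine inhibitor concentrations; IC50 averaged over two experiments.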

The nature of data set [6]: Selectivity ratio of IC50 for PI3K p110beta to IC50 for PI3K p110alpha.
Data set [7] is described as follows: Selectivity ratio of IC50 for PI3K p110delta to IC50 for PI3K p110alpha.
The target in data set [8] is Phosphatidylinositol 4,5-bisphosphate 3-kinase catalytic subunit alpha isoform (Homo sapiens, UniProt P42336). Put plainly: Inhibition of recombinant PI3K p110alpha using L-alpha-phosphatidylinositol as substrate and [gamma33P]ATP after 60 mins by thin layer chromatographic technique. The essentials:
as §2

Data set [9] in a line: Cytotoxicity against human NZB5 cells expressing wild type p110alpha assessed as inhibition of [3H]thymidine incorporation after 5 days. The data set is classed as functional, cell-based. Put shortly: (§3)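 Early-passage lab-derived lines in α-MEM with insulin, transferrin, selenite and 5% FBS. Seeded at 1000 cells/well; drug added in 10-fold steps up to 20 µM. Incubated five days under 5% O₂/5% CO₂/90% N₂, with ³H-thymidine (0.04 µCi/well) over the last 6 h. Duplicates per dose; least-squares exponential fit; IC50 is the concentration giving 50% less incorporation.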
For orientation: Dividing cells build labelled thymidine or BrdU into new DNA.

Data set [10] is described as follows: Cytotoxicity against human NZOV9 cells expressing p110alpha Y1021C mutant assessed as inhibition of [3H]thymidine incorporation after 5 days. The data set is classed as functional, cell-based. The essentials:
as §3

In data set [11] the target is Phosphatidylinositol 4,5-bisphosphate 3-kinase catalytic subunit beta isoform (Homo sapiens, UniProt P42338). Put plainly: Inhibition of recombinant PI3K p110beta using L-alpha-phosphatidylinositol as substrate and [gamma33P]ATP after 60 mins by thin layer chromatographic technique. Put shortly: as §2
Chain of Phosphatidylinositol 4,5-bisphosphate 3-kinase catalytic subunit beta isoform (P42338 whole entry, canonical isoform): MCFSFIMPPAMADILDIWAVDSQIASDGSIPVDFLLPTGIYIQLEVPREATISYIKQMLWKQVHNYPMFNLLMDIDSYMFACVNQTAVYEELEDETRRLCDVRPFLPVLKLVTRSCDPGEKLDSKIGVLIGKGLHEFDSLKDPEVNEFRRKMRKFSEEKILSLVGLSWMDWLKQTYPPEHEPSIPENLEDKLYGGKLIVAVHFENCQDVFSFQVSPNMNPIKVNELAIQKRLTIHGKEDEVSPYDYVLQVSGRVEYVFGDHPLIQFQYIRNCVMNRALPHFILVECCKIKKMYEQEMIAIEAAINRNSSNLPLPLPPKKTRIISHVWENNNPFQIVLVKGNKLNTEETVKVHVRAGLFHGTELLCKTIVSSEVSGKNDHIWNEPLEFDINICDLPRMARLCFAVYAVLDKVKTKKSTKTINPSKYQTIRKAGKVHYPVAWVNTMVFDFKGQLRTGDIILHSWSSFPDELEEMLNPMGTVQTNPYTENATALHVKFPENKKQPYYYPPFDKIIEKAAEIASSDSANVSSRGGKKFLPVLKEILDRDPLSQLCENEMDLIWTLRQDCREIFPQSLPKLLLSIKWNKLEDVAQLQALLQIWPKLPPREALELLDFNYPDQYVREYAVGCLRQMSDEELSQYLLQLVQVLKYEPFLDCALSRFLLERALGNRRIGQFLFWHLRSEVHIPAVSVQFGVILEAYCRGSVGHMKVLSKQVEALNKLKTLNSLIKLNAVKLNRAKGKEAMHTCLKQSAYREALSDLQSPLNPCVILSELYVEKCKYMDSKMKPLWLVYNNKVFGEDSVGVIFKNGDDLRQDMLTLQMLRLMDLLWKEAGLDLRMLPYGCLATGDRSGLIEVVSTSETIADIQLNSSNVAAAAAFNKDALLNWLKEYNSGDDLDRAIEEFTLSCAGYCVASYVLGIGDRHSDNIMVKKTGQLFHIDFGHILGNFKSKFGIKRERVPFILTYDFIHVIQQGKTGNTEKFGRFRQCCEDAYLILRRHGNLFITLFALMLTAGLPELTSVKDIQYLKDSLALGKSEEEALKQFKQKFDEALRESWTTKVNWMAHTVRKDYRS

Where only a bound is given, the exact number is not on record here.

Chain of Phosphatidylinositol 4,5-bisphosphate 3-kinase catalytic subunit alpha isoform (P42336 whole entry, canonical isoform): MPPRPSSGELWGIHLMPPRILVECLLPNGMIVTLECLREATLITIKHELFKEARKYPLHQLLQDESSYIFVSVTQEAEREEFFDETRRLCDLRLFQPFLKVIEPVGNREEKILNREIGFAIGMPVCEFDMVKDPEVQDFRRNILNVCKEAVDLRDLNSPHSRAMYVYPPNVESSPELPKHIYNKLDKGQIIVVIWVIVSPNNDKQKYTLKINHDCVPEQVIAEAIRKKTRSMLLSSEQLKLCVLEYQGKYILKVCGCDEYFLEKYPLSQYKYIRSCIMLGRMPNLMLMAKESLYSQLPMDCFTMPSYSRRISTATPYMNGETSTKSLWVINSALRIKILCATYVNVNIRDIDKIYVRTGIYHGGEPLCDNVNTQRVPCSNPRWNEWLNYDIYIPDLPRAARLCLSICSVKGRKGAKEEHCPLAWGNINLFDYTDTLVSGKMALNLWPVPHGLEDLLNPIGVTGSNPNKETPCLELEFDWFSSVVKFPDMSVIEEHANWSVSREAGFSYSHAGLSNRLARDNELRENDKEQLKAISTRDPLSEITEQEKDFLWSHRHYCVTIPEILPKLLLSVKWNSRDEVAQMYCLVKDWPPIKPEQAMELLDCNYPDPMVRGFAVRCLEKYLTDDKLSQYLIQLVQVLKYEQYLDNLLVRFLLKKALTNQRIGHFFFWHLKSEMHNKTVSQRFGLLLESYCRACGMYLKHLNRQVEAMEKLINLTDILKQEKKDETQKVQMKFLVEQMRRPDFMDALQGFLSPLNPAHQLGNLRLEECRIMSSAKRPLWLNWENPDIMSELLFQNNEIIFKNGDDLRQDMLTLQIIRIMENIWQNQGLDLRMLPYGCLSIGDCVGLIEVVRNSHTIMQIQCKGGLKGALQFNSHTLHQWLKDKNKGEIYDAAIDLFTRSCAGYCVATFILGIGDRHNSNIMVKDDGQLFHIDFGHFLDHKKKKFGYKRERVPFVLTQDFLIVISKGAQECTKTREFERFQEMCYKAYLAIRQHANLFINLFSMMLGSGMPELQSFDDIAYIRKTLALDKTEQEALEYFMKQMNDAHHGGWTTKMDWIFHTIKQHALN

Consider `Cc1ccc([N+](=O)[O-])cc1S(=O)(=O)N(C)/N=C/c1cnc2ccc(Br)cn12`, for which, in data set [1], the inhibition in vivo at 20 mg/kg came to 23.2%. The Activity entry in data set [2] is reported as “Non-toxic”; in [3], “Non-toxic”; in data set [4], 15%.

In the case of `Cc1ccc([N+](=O)[O-])cc1S(=O)(=O)N(C)/N=C/c1cnn2ccccc12`, the IC50 in [5] is 3400 nM; in [8], 960 nM; in data set [9], 470 nM; in data set [10] it was 660 nM; in data set [11], above 10000 nM. Moreover, the Ratio IC50 in data set [6] came out at 60; in data set [7], 40.

With `CCc1ccn2ncc(/C=N/N(C)S(=O)(=O)c3cc([N+](=O)[O-])ccc3C)c2c1`, the IC50 is above 1000 nM in data set [5]; above 1000 nM in data set [8]; 410 nM in data set [9]; 560 nM in data set [10]; above 1000 nM in data set [11].

Consider `Cc1ccc([N+](=O)[O-])cc1S(=O)(=O)N(C)/N=C/c1cnn2cc(Br)ccc12`, for which the IC50 in data set [5] was above 1000 nM; in data set [8], above 1000 nM; in data set [9], above 20000 nM; in data set [10], 4500 nM; in data set [11], above 1000 nM.

Consider `CC/C(=N\N(C)S(=O)(=O)c1cc([N+](=O)[O-])ccc1C)c1cnn2ccc(C#N)cc12`, for which the IC50 was above 1000 nM in [5]; 390 nM in [8]; 410 nM in data set [9]; 3700 nM in data set [10]; above 1000 nM in data set [11].

Turning to `C/C(=N\N(C)S(=O)(=O)c1cc([N+](=O)[O-])ccc1C)c1cnn2ccc(C#N)cc12`, the IC50 came out at 510 nM in data set [5]; 80 nM in data set [8]; 4400 nM in [9]; 7500 nM in data set [10]; 600 nM in [11].

Turning to `Cc1ccn2ncc(/C=N/N(C)S(=O)(=O)c3cc([N+](=O)[O-])ccc3C)c2c1`, the IC50 in data set [5] is 700 nM; in data set [8], 110 nM; in data set [9] it was 50 nM; in data set [10], 70 nM; in data set [11], above 1000 nM.

What is called IC50 is the midpoint of a concentration-inhibition curve.
